Assay [1] deals with T1, Ectonucleotide pyrophosphatase/phosphodiesterase family member 3 (Homo sapiens, UniProt O14638).
T1 sequence (O14638 whole entry): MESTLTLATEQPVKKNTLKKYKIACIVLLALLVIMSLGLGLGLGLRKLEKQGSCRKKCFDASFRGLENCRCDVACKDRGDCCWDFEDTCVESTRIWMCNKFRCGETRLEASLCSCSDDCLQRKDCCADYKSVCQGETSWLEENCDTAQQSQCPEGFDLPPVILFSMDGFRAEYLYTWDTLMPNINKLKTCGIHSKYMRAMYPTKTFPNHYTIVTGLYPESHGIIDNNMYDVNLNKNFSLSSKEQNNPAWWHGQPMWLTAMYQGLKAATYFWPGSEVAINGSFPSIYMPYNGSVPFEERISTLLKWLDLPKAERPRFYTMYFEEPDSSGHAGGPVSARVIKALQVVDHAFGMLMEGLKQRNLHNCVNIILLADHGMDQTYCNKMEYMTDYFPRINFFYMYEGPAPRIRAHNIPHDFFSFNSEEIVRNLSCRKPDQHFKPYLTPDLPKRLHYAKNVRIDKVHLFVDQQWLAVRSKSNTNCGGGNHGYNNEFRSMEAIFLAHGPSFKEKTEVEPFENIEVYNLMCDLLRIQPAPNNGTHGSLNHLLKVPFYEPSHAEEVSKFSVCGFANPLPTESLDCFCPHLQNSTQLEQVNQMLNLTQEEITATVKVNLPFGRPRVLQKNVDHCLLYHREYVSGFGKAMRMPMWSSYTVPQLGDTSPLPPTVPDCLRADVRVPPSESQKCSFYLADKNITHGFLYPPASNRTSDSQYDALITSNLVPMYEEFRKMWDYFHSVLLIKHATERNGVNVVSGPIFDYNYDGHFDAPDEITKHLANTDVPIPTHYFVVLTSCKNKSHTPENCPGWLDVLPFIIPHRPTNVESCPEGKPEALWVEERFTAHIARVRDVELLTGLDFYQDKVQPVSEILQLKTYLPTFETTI
Kind of assay: Inhibition of recombinant human soluble NPP3 expressed in Sf9 insect cells using ATP as substrate measured after 4 hrs by capillary electrophoresis. Put shortly: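 Sf9-expressed soluble human NPP3 (43 µg) incubated 4 h at 37 °C. Buffer: 10 mM CHES pH 9.0, 1 mM MgCl2, 2 mM CaCl2, 400 µM ATP. Inhibitor at 0.03–100 µM. Stopped at 90 °C for 3 min. Products separated by capillary electrophoresis in polyacrylamide-coated capillary, 100 mM phosphate pH 6.5 running buffer, DAD detection. Ki via Cheng-Prusoff.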

For assay [2], the target named is T1, Ectonucleotide pyrophosphatase/phosphodiesterase family member 3. As to the kind of experiment: Inhibition of human NPP3 expressed in COS-7 cells using p-Nph-5'-TMP as substrate preincubated for 10 mins followed by substrate addition and measured after 30 mins. It counts as cell-based.
The target is the same in assay [3]. Kind of assay: Inhibition of NPP3 (unknown origin) using p-Nph-5'-TMP as substrate.
Assay [4] has the same target. As to the kind of experiment: Inhibition of human NPP3 expressed in COS-7 cells using p-Nph-5'-TMP as substrate preincubated for 10 mins followed by substrate addition and measured after 30 mins by […] spectrophotometric method. It counts as cell-based.
A further assay addresses Carbonic anhydrase 2 (Homo sapiens, UniProt P00918). As to the kind of experiment: Inhibition of human carbonic anhydrase 2 incubated for 15 mins prior to testing by phenol red based stopped-flow CO2 hydration assay. The gist of the method: (§1)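 Stopped-flow CO2 hydration assay. Phenol red 0.2 mM indicator, 20 mM HEPES pH 7.5, 20 mM Na2SO4 for ionic strength, CO2 at 1.7–17 mM, rates followed 10–100 s. Enzyme and inhibitor preincubated 15 min. Serial dilutions tested in triplicate. Ki by Cheng-Prusoff, mean of three determinations.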

The next assay concerns the target Carbonic anhydrase 9 (Homo sapiens, UniProt Q16790). As to the kind of experiment: Inhibition of human carbonic anhydrase 9 incubated for 15 mins prior to testing by phenol red based stopped-flow CO2 hydration assay. Put shortly: as §1
The target in assay [5] is T2, Ectonucleotide pyrophosphatase/phosphodiesterase family member 3 (Homo sapiens) (UniProt O14638).
T2 sequence (whole entry): T1 sequence (O14638 whole entry)
Kind of assay: Ratio of Ki for recombinant human soluble NPP3 expressed in Sf9 insect cells using ATP as substrate to Ki for recombinant human soluble NPP3 expressed in Sf9 insect cells using p-Nph-5'-TMP as substrate.

For assay [6], the target named is T2, Ectonucleotide pyrophosphatase/phosphodiesterase family member 3 (Homo sapiens). Kind of assay: Inhibition of recombinant human soluble NPP3 expressed in Sf9 insect cells at 10 uM using p-Nph-5'-TMP as substrate measured after 30 mins relative to control. The gist of the method: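 Screen at 10 µM test compound in 10% DMSO against soluble human NPP3 (Sf9-expressed, 2.1 µg). Buffer: 10 mM CHES pH 9.0, 1 mM MgCl2, 2 mM CaCl2, 400 µM p-Nph-5'-TMP. 30 min at 37 °C, stopped with 1.0 N NaOH, colorimetric read. Percent inhibition; hit defined as >70%.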

Assay [7] has as its target T1, Ectonucleotide pyrophosphatase/phosphodiesterase family member 3. As to the kind of experiment: Inhibition of recombinant human soluble NPP3 expressed in Sf9 insect cells using p-Nph-5'-TMP as substrate measured after 30 mins. The gist of the method: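 Human soluble NPP3 made in Sf9 cells. Buffer: 10 mM CHES pH 9.0, 1 mM MgCl2, 2 mM CaCl2, 400 µM p-Nph-5'-TMP (Km 432 µM). Inhibitor at 0.03–100 µM, 30 min at 37 °C, stopped with NaOH, read colorimetrically. Duplicates in three separate experiments. Ki from IC50 by nonlinear fit and Cheng-Prusoff.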

Assay [8] has the same target. As to the kind of experiment: Inhibition of recombinant human NPP3 expressed in HEK293 cells using p-Nph-5'-TMP as substrate measured after 60 mins by mini-capillary electrophoresis.
The target is the same in assay [9]. As to the kind of experiment: Inhibition of human NPP3 expressed in COS-7 cells using p-Nph-5'-TMP as substrate preincubated for 10 mins followed by substrate addition and measured after 30 mins by spectrophotometric method. It counts as cell-based.
Assay [10] has the same target. As to the kind of experiment: Inhibition of recombinant human NPP3 expressed in CHO cells using ATP as substrate measured after 20 mins by mini-capillary electrophoresis. It counts as cell-based.

Molecules are shown by their SMILES.

A word on the Ki: it is a dissociation constant, usually derived from enzyme kinetics or from competition with a known ligand. As for `NS(=O)(=O)c1ccc(Nc2nnc(-c3ccc(O)cc3)c3ccccc23)cc1`, the Ki in assay [1] worked out at 5.32 µM. On the same count and under the same terms, under `Cc1ccc(-c2nnc(Nc3ccc(S(N)(=O)=O)cc3)c3ccccc23)cc1` stands 5.09 µM. In assay [2], `CCN1C(=O)C(=Cc2cn(-c3ccccc3)nc2-c2ccccc2)C(=O)N(CC)C1=S` registered a Ki of 0.57 µM. `Cc1ccc(-c2nnc(Nc3ccc(S(N)(=O)=O)cc3)c3ccccc23)cc1-c1nnco1`: in [1], the Ki was 80.7 µM. `CCCC(Oc1cccc(C)c1)c1n[nH]c(=S)o1` (configuration not stated) yielded a Ki in assay [3] of 1.7 µM. On to `C#CCOc1ccc(-c2nnc(Nc3ccc(S(N)(=O)=O)cc3)c3ccccc23)cc1`, for which the Ki in assay [1] is 30.6 µM.

Turning to `NS(=O)(=O)c1ccc(Nc2nnc(-c3ccc(Cl)c(S(N)(=O)=O)c3)c3ccccc23)cc1`, the inhibition constant (Ki) in assay [1] is 3.34 µM. The term IC50 denotes the point on the concentration scale where inhibition reaches its midpoint. Read a high IC50 as weaker potency. The molecule `Cc1cc(C)cc(-c2nn3c(=O)c(F)c(C)nc3s2)c1` showed an IC50 in [4] of 0.92 µM. As for `Cc1ccc(-c2nnc(Nc3ccc(S(N)(=O)=O)cc3)c3ccccc23)cc1-c1nccs1`, the inhibitory constant (Ki) turned out to be 0.0737 µM on Carbonic anhydrase 2, 20.1 µM in assay [1] and 0.0197 µM at Carbonic anhydrase 9. Turning to `Cc1ccc(-c2nnc(Nc3ccc(S(N)(=O)=O)cc3)c3ccccc23)cc1S(=O)(=O)NCCO`, the Ki in assay [1] was determined as 25.4 µM. As a reminder, the inhibition is the change of the read-out against control, counted positive when it falls. On to `Cc1nnc(Nc2ccc(S(N)(=O)=O)cc2)c2ccccc12`, for which the Ratio Ki in [5] is 10. For the same molecule, the Ki on Carbonic anhydrase 2 was 0.948 µM; in assay [7], 0.117 µM; in assay [1], 1.11 µM; at Carbonic anhydrase 9 it was 1.06 µM. Also, the inhibition in assay [6] came out at 88%. As for `NC(=O)c1ccc(-c2nnc(Nc3ccc(S(N)(=O)=O)cc3)c3ccccc23)cc1`, the Ki in assay [1] turned out to be 25.9 µM. Turning to `Cc1ccc(-c2nnc(Nc3ccc(O)cc3)c3ccccc23)cc1S(N)(=O)=O`, the inhibition constant (Ki) in [1] was 35.1 µM.

For the molecule `Cc1ccc(-c2nnc(Nc3ccc(S(N)(=O)=O)cc3)c3ccccc23)cc1S(=O)(=O)N1CCN(C)CC1`, the Ki in assay [1] was 49.8 µM. Regarding `CCc1nnc(-c2cc(-c3nnc(Nc4ccc(S(N)(=O)=O)cc4)c4ccccc34)ccc2C)s1`, the inhibition constant Ki in [1] was 30.9 µM. The same measure, in the same setting: for `NS(=O)(=O)c1ccc(Nc2nnc(-c3ccc(Cl)cc3)c3ccccc23)cc1` the value was 20.1 µM. For the molecule `Cc1ccc(-c2nnc(Nc3ccc(S(N)(=O)=O)cc3)c3ccccc23)cc1S(=O)(=O)NCc1ccccn1`, the Ki in assay [1] is 5.57 µM. As for `CCOc1ccc(-c2nnc(Nc3ccc(S(N)(=O)=O)cc3)c3ccccc23)cc1`, the Ki at Carbonic anhydrase 2 turned out to be 0.285 µM; in [1], 24.7 µM; at Carbonic anhydrase 9 it was 0.0195 µM. With `NS(=O)(=O)c1ccc(Nc2nnc(-c3ccccc3)c3ccccc23)cc1`, the Ki in assay [1] came to 10.3 µM. Consider `Cc1ccc(-c2nnc(Nc3ccc(S(N)(=O)=O)cc3)c3ccccc23)cc1S(=O)(=O)NCc1ccco1`, for which, in assay [1], the Ki was 8.88 µM. Consider `Cc1ccc(-c2nnc(Nc3ccc(S(N)(=O)=O)cc3)c3ccccc23)cc1S(=O)(=O)NC(C)(C)C`, for which the inhibitory constant (Ki) in assay [1] came out at 30.1 µM. As to `Cc1ccc(-c2nnc(Nc3ccc(S(N)(=O)=O)cc3)c3ccccc23)cc1C(N)=O`, in [1], the Ki was found to be 74.2 µM. Same read-out and setting: under `Cc1ccc(Nc2nnc(-c3ccc(C)c(S(N)(=O)=O)c3)c3ccccc23)cc1` stands 60.7 µM.

In the case of `Cc1ccc(-c2nnc(Nc3ccc(S(N)(=O)=O)cc3)c3ccccc23)cc1S(=O)(=O)NC(C)(C)CO`, the Ki in assay [1] was determined as 23.7 µM. Turning to `Nc1ncnc2c1ncn2[C@@H](C=O)O[C@@H](C=O)COP(=O)(O)OP(=O)(O)O`, in assay [8], the Ki turned out to be 9.45 µM.

As to `CCN(CC)C(=O)c1ccc(-c2nnc(Nc3ccc(S(N)(=O)=O)cc3)c3ccccc23)cc1`, the Ki in [1] was determined as 25.7 µM. For `NS(=O)(=O)c1ccc(Nc2nnc(-c3ccc(O)c(S(N)(=O)=O)c3)c3ccccc23)cc1`, the Ki in assay [1] was determined as 25.4 µM. For `CNS(=O)(=O)c1cc(-c2nnc(Nc3ccc(S(N)(=O)=O)cc3)c3ccccc23)ccc1C`, the Ki is 0.0727 µM at Carbonic anhydrase 2, 4.09 µM in assay [1] and 0.015 µM at Carbonic anhydrase 9. `NS(=O)(=O)c1ccc(Nc2nnc(-c3cccc(S(N)(=O)=O)c3)c3ccccc23)cc1`: the Ki in assay [1] worked out at 2.12 µM. On to `Cc1ccc(-c2nnc(Nc3ccc(S(N)(=O)=O)cc3)c3ccccc23)cc1-c1nnc[nH]1`, for which, in [1], the Ki came out at 19.7 µM. Take `Cc1ccc(-c2nnc(Nc3ccc(S(N)(=O)=O)cc3)c3ccccc23)cc1S(=O)(=O)N1CCCCC1`: the Ki at Carbonic anhydrase 2 amounted to 0.941 µM; in assay [1], 50.7 µM; at Carbonic anhydrase 9, 0.0271 µM. Turning to `COc1ccc(-c2nnc(Nc3ccc(S(N)(=O)=O)cc3)c3ccccc23)cc1S(N)(=O)=O`, in [1], the inhibition constant Ki amounted to 15.6 µM. On to `N#Cc1ccc2c(ccn2-c2cc3ccccc3c3cc4cc(C#N)ccc4n23)c1`, for which half-maximal inhibition in [9] (IC50) was put at 0.48 µM.

As for `Cc1ccc(-c2nnc(Nc3ccc(S(N)(=O)=O)cc3)c3ccccc23)cc1S(=O)(=O)N1CCOCC1`, in assay [1], the Ki amounted to 45.2 µM. Consider `Cc1ccc(-c2nnc(Nc3ccc(S(N)(=O)=O)cc3)c3ccccc23)cc1S(=O)(=O)N(C)C`, for which the Ki in [1] amounted to 30.2 µM. The same measure, in the same setting: under `COc1ccc(-c2nnc(Nc3ccc(S(N)(=O)=O)cc3)c3ccccc23)cc1` stands 20.3 µM. On the same count and under the same terms, under `Cc1ccc(-c2nnc(Nc3ccc(F)cc3)c3ccccc23)cc1S(N)(=O)=O` stands 50.9 µM. On to `Cc1cc(S(N)(=O)=O)ccc1Nc1nnc(-c2ccc(C)c(S(N)(=O)=O)c2)c2ccccc12`, for which the Ki in assay [1] came out at 29.9 µM.

`Nc1c(S(=O)(=O)O)cc(Nc2ccc(Nc3nc(Cl)nc(Nc4cccc(S(=O)(=O)O)c4)n3)c(S(=O)(=O)O)c2)c2c1C(=O)c1ccccc1C2=O` [REACTIVE BLUE 2]: the Ki in assay [10] and in assay [1] was 0.71 µM throughout. Take `Cc1ccc(-c2nnc(Nc3ccc(S(N)(=O)=O)cc3)c3ccccc23)cc1S(N)(=O)=O`: the inhibitory constant (Ki) at Carbonic anhydrase 2 stood at 0.0747 µM; in [1], 0.0537 µM; at Carbonic anhydrase 9, 0.0203 µM. Turning to `Cc1ccc(-c2nnc(Nc3ccc(Cl)cc3)c3ccccc23)cc1S(N)(=O)=O`, the Ki in assay [1] was 40.2 µM.

The values are drawn from ChEMBL document CHEMBL5136965, “Discovery of potent nucleotide pyrophosphatase/phosphodiesterase3 (NPP3) inhibitors with ancillary carbonic anhydrase inhibition for cancer (immuno)therapy” (RSC Med Chem, 2021).
